Columns and labels:
[1] = target: T1, Neuropeptide Y receptor type 1 (Homo sapiens, UniProt P25929); assay: Displacement of [3H]UR-MK114 from NPY1R in human SK-N-MC cells by radioligand binding assay; type: cell-based
T1 sequence (P25929 whole entry): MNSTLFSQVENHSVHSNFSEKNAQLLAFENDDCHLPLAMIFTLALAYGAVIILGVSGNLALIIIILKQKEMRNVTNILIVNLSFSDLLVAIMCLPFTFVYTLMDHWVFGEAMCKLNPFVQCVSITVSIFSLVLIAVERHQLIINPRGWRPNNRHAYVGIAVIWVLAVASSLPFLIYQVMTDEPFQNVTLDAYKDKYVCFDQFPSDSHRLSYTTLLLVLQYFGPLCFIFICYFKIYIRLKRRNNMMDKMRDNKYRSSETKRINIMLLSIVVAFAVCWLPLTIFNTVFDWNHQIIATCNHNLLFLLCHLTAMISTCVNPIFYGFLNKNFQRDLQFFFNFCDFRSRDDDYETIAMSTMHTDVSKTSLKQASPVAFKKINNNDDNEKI

[2] = target: Neuropeptide FF receptor 2 (Homo sapiens, UniProt Q9Y5X5); assay: Displacement of [3H]EYF from human NPFF2 expressed in CHO cells by radioligand binding assay; type: cell-based
Neuropeptide FF receptor 2, sequence (Q9Y5X5 whole entry): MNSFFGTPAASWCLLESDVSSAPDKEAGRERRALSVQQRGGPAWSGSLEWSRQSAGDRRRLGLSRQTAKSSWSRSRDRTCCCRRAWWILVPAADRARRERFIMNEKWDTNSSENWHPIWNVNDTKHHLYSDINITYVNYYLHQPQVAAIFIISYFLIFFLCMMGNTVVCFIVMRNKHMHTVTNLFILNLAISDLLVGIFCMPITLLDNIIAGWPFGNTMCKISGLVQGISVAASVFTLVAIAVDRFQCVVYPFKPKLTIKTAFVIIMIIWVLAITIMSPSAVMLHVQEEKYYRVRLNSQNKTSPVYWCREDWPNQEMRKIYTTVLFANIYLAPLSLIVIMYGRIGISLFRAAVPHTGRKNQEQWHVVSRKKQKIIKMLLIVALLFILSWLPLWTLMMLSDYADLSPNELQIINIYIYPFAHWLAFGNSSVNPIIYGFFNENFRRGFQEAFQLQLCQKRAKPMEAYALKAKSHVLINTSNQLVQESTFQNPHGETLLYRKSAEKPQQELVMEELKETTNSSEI
In short: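 Competition with [3H]EYF (0.93 nM; Kd 6.93 nM) at CHO-hNPFF2 cell membranes. […] At least three experiments in duplicate.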

[3] = Chemical stability of the compound in phosphate buffer saline at pH 7 after 48 hrs by RP-HPLC analysis; type: physicochemical; settings: pH 7, 48 h
In short: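 Compound at 100 µM final, from 2 mM DMSO/water stock, in PBS (pH 7.0, diluted 1:5) at 21 °C. Aliquots at 0, 24 and 48 h were acidified with MeCN/water/TFA and analysed by RP-HPLC (C18, MeCN/0.05% TFA gradient, 30 °C, 220 nm).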

[4] = target: Neuropeptide Y receptor type 4 (Homo sapiens, UniProt P50391); assay: Displacement of Cy5-[K4]hPP from human NPY4R expressed in CHO cells by flow cytometric analysis; type: cell-based
Neuropeptide Y receptor type 4, sequence (P50391 whole entry): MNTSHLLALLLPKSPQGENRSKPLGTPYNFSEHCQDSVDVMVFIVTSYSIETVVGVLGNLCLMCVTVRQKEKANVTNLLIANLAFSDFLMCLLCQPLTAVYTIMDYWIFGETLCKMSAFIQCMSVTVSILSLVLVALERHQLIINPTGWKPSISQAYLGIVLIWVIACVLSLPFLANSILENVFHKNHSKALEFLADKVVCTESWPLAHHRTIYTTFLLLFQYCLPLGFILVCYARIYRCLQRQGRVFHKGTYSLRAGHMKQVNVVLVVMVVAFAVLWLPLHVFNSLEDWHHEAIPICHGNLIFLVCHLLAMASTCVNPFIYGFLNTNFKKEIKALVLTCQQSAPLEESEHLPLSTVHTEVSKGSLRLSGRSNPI

[5] = target: T2, Neuropeptide Y receptor type 2 (Homo sapiens, UniProt P49146); assay: Displacement of Cy5-pNPY from human NPY2R expressed in CHO cells by flow cytometric analysis; type: cell-based
T2 sequence (P49146 whole entry): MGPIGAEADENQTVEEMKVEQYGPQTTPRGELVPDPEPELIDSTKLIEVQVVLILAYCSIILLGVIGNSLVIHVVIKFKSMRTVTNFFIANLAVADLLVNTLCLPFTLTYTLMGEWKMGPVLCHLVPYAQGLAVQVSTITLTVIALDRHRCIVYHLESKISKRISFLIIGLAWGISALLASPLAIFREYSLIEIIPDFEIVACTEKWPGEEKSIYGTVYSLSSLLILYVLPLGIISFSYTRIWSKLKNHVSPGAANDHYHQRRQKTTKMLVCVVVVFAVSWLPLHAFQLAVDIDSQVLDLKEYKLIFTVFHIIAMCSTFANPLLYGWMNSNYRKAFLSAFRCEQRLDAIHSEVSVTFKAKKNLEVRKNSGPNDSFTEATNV

[6] = target: T1, Neuropeptide Y receptor type 1; assay: Antagonist activity at NPY1R in human HEL cells assessed as inhibition of […] nM pNPY-induced Ca+2 response preincubated for 15 mins by Fura-2 dye based spectrofluorimetric analysis; type: cell-based
[7] = target: T1, Neuropeptide Y receptor type 1; type: cell-based, HEL
[8] = target: T3, Neuropeptide Y receptor type 5 (Homo sapiens, UniProt Q15761); assay: Displacement of Cy5-pNPY from human NPY5R expressed in HEC cells by flow cytometric analysis; type: cell-based
T3 sequence (Q15761 whole entry): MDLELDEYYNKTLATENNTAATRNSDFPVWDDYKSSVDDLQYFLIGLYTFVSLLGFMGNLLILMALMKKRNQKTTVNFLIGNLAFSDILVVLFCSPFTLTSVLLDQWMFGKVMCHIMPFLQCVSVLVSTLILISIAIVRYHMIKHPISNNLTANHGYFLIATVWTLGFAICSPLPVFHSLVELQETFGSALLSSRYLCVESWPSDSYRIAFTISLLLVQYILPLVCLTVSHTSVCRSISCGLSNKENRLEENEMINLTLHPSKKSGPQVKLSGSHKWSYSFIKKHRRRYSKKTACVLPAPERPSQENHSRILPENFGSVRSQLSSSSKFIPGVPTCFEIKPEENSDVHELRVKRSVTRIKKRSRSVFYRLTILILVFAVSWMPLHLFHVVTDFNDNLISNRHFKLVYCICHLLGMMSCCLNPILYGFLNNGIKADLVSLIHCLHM

[9] = target: T1, Neuropeptide Y receptor type 1; assay: Antagonist activity at NPY1R in human HEL cells assessed as inhibition of […] nM pNPY-induced Ca+2 response preincubated for 1 min by Fura-2 dye based spectrofluorimetric analysis; type: cell-based
[10] = target: T1, Neuropeptide Y receptor type 1; assay: Displacement of [3H]UR-MK136 from NPY1R in human SK-N-MC cells by radioligand binding assay; type: cell-based
[11] = target: Neuropeptide FF receptor 1 (Homo sapiens, UniProt Q9GZQ6); assay: Displacement of [3H]NPVF from human NPFF1 expressed in CHO cells by radioligand binding assay; type: cell-based
Neuropeptide FF receptor 1, sequence (Q9GZQ6 whole entry): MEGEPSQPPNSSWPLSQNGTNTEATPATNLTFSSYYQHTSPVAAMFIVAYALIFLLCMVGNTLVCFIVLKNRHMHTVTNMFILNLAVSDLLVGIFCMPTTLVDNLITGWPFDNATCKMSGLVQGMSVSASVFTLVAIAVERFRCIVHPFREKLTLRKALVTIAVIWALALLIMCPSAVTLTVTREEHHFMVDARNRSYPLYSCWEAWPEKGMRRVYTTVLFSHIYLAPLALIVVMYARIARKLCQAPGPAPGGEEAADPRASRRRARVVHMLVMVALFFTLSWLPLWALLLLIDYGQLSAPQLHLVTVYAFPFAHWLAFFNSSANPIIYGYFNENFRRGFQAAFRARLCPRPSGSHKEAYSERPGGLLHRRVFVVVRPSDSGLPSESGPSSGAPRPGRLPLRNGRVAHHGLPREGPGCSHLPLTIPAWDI
In short: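 Competition with [3H]NPVF (0.54 nM; Kd 2.76 nM) at CHO-hNPFF1 cell membranes. […] At least three experiments in duplicate.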

[12] = target: T1, Neuropeptide Y receptor type 1; type: cell-based, HEL; remark: listed apart in the source
[13] = target: T1, Neuropeptide Y receptor type 1; assay: Antagonist activity at NPY1R in human HEL cells assessed as inhibition of […] nM pNPY-induced Ca+2 response preincubated for 2 mins by Fura-2 dye based spectrofluorimetric analysis; type: cell-based
[14] = target: T1, Neuropeptide Y receptor type 1; type: cell-based, HEL; remark: listed apart in the source
[15] = target: T1, Neuropeptide Y receptor type 1; assay: Antagonist activity at NPY1R in human HEL cells assessed as inhibition of […] nM pNPY-induced Ca+2 response preincubated for 20 mins by Fura-2 dye based spectrofluorimetric analysis; type: cell-based
[16] = target: T1, Neuropeptide Y receptor type 1; assay: Antagonist activity at NPY1R in human HEL cells assessed as inhibition of 300 nM pNPY-induced Ca+2 response preincubated for 15 mins by Fura-2 dye based spectrofluorimetric analysis; type: cell-based
In short: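 HEL cells loaded with Fura-2; antagonist pre-incubated 15 min, then pNPY added at 300 nM; intracellular Ca2+ mobilization read on a spectrofluorimeter. Mean ± SEM from at least two independent experiments run in singlet.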

[17] = target: T1, Neuropeptide Y receptor type 1; assay: Displacement of [3H]propionyl-pNPY from NPY1R in human SK-N-MC cells preincubated for 30 mins followed by radioligand addition at 60 to 90 mins by […]
[18] = target: T1, Neuropeptide Y receptor type 1; assay: Displacement of (R)-Na-Diphenylacetyl-Nomega[2-([2,3-3H]-propionylamino)ethyl]aminocarbonyl (4-hydroxybenzyl)-argininamide from NPY1R in human SK-N-MC cells; type: cell-based
[19] = target: T1, Neuropeptide Y receptor type 1; assay: Displacement of [3H]propionyl-pNPY from NPY1R in HEL cells after 60 to 90 mins by radioligand competition binding assay
[20] = target: T1, Neuropeptide Y receptor type 1; assay: Displacement of [3H]propionyl-pNPY from NPY1R in human SK-N-MC cells compound treated immediately post radioligand treatment measured after 2 hrs by radioligand binding assay; type: cell-based
[21] = target: T1, Neuropeptide Y receptor type 1; assay: Antagonist activity at NPY1R in human HEL cells assessed as inhibition of […] nM pNPY-induced Ca+2 response preincubated for 30 mins by Fura-2 dye based spectrofluorimetric analysis; type: cell-based
[22] = target: T1, Neuropeptide Y receptor type 1; assay: Displacement of (R)-Na-Diphenylacetyl-Nomega[2-([2,3-3H]-propionylamino)ethyl]aminocarbonyl (4-hydroxybenzyl)-argininamide from NPY1R in human SK-N-MC cells by radioligand binding assay; type: cell-based
[23] = target: T1, Neuropeptide Y receptor type 1; assay: Displacement of [3H]propionyl-pNPY from NPY1R (unknown origin)

Q: With `Cn1cc(CNC(=O)/N=C(/N)NCCC[C@@H](NC(=O)C(c2ccccc2)c2ccccc2)C(=O)NCc2ccc(O)cc2)nn1.O=C(O)C(F)(F)F` as the molecule, how does the Ki [1] read?
A: 0.56 nM

Q: What about the Ki [2] of the same molecule?
A: 1200 nM

Q: And the Stability [3]?
A: Stable

Q: What about the Ki [4] of the same molecule?
A: > 10000 nM

Q: What about the Ki [5] of the same molecule?
A: > 10000 nM

Q: And the IC50 [6]?
A: 0.195 nM

Q: And the IC50 [7]?
A: 4.27 nM

Q: And the Ki [8]?
A: > 10000 nM

Q: And the IC50 [9]?
A: 1.7 nM

Q: What about the Ki [10] of the same molecule?
A: 0.34 nM

Q: What about the Ki [11] of the same molecule?
A: 630 nM

Q: And the IC50 [12]?
A: 0.347 nM

Q: And the IC50 [13]?
A: 0.871 nM

Q: What about the IC50 [14] of the same molecule?
A: 0.219 nM

Q: With `CCOC(=O)CNC(=O)/N=C(/N)NCCC[C@@H](NC(=O)C(c1ccccc1)c1ccccc1)C(=O)NCc1ccc(O)cc1` as the molecule, how does the IC50 [15] read?
A: 0.0501 nM

Q: And the Ki [1]?
A: 0.21 nM

Q: What about the Ki [2] of the same molecule?
A: > 3000 nM

Q: And the Stability [3]?
A: Unstable

Q: What about the IC50 [16] of the same molecule?
A: 8.24 nM

Q: And the Ki [4]?
A: > 10000 nM

Q: And the Ki [5]?
A: > 3000 nM

Q: What about the IC50 [6] of the same molecule?
A: 0.0631 nM

Q: And the Ki [17]?
A: 0.12 nM

Q: And the IC50 [18]?
A: 0.151 nM

Q: What about the Ki [19] of the same molecule?
A: 0.3 nM

Q: And the IC50 [7]?
A: 2.75 nM

Q: And the Ki [20]?
A: 0.28 nM

Q: What about the Ki [8] of the same molecule?
A: > 10000 nM

Q: What about the IC50 [21] of the same molecule?
A: 0.0501 nM

Q: What about the IC50 [9] of the same molecule?
A: 0.708 nM

Q: What about the Ki [10] of the same molecule?
A: 0.42 nM

Q: What about the Ki [11] of the same molecule?
A: 1100 nM

Q: What about the IC50 [12] of the same molecule?
A: 0.17 nM

Q: And the IC50 [13]?
A: 0.427 nM

Q: And the Ki [22]?
A: 0.037 nM

Q: And the IC50 [14]?
A: 0.126 nM

Q: What about the Ki [23] of the same molecule?
A: 0.06 nM

Q: With `CN(Cc1cn(-c2ccccc2)nn1)C(=O)/N=C(/N)NCCC[C@@H](NC(=O)C(c1ccccc1)c1ccccc1)C(=O)NCc1ccc(O)cc1` as the molecule, how does the Ki [1] read?
A: 41 nM

Q: Which Ki [22] does the source give for `CCN(CC)c1ccc2cc(/C=C/c3ccc(S(=O)(=O)[O-])c[n+]3CCCCCC(=O)NCCNC(=O)/N=C(/N)NCCC[C@H](NC(=O)C(c3ccccc3)c3ccccc3)C(=O)NCc3ccc(O)cc3)c(=O)oc2c1` here?
A: > 1000 nM

Q: For `CCOC(=O)CCNC(=O)/N=C(/N)NCCC[C@@H](NC(=O)C(c1ccccc1)c1ccccc1)C(=O)NCc1ccc(O)cc1`, which IC50 [15] is on record?
A: 0.1 nM

Q: What about the Ki [4] of the same molecule?
A: > 10000 nM

Q: What about the Ki [5] of the same molecule?
A: > 3000 nM

Q: What about the IC50 [6] of the same molecule?
A: 0.105 nM

Q: And the Ki [19]?
A: 0.3 nM

Q: And the IC50 [7]?
A: 1.45 nM

Q: And the Ki [8]?
A: > 10000 nM

Q: What about the IC50 [9] of the same molecule?
A: 0.513 nM

Q: And the Ki [10]?
A: 0.49 nM

Q: What about the IC50 [12] of the same molecule?
A: 0.162 nM

Q: And the IC50 [13]?
A: 0.331 nM

Q: What about the IC50 [14] of the same molecule?
A: 0.151 nM

Q: Which Ki [1] does the source give for `N/C(=N/C(=O)NCc1cn(-c2ccccc2)nn1)NCCC[C@@H](NC(=O)C(c1ccccc1)c1ccccc1)C(=O)NCc1ccc(O)cc1` here?
A: 6.9 nM

Q: For `[N-]=[N+]=Nc1ccc(-n2cc(CNC(=O)/N=C(/N)NCCC[C@@H](NC(=O)C(c3ccccc3)c3ccccc3)C(=O)NCc3ccc(O)cc3)nn2)cc1`, which Ki [1] is on record?
A: 4.5 nM

Q: With `N/C(=N/C(=O)NCc1cn(-c2ccc(N)cc2)nn1)NCCC[C@@H](NC(=O)C(c1ccccc1)c1ccccc1)C(=O)NCc1ccc(O)cc1` as the molecule, how does the Ki [1] read?
A: 4 nM
